Source: PubChem BioAssay (several laboratories)
LANA-H2B inh: blockers of LANA interaction with H2A/H2B – biochemical, FP readout, HTS, primary screen. Protein LANA1 (Human herpesvirus 8 type P (isolate GK18)), Q9QR71. cell-free LANA-H2A/H2B peptide, fluorescence polarization. inhibition, % (no concentration beside the values). actives 0.6% (n = 320,000); in the data active means inhibition mostly above about 10%, no sharp cut-off; inactive means mostly below about 6.7%
CSN deneddyl inh: inhibitors of CSN-mediated cullin deneddylation, primary screen, biochemical, fluorescence polarization, uHTS; inhibition, % at 12.5 µM; AID 651999, 2013; Purified CSN, SCF-Nedd8-OG deneddylation; actives 0.38% (n = 360,000); COP9 signalosome complex subunit 5 (Homo sapiens), Q92905;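 active means pattern-corrected inhibition above about 35%, with an unprinted fluorescence ratio check between 0.5 and 1.5, limit read from the data, passing the limit was not always enough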;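 further: 0% = enzyme with substrate and 100% = substrate without enzyme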
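Material: human Csn5 produced in HEK293T cells; Input: enzyme 0.24 nM; Reagent: SCFSkp2-Nedd8OG substrate at 10 nM final; Dosing: 12.5 µM compound; Incubation: 90 min reaction at room temperature; Detection: fluorescence polarization of the substrate; Evaluation: % inhibition of substrate cleavage by Csn5; Control set: substrate-only high control, full reaction low control.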
Bfl-1 A1 inh: caspase 3/7 activation in MEF A1-2A-BIM cells, primary screen, A1 inhibitor project, cell-based, luminescence, HTS; AID 2462, 2010; actives 0.066% (n = 330,000); Caspase-Glo 3/7 luminescence, 3 h; percent of clofoctol response, vehicle zero; caspase activation, % (concentration not given with the values);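 active means over half of replicate activation scores above 10%, or exactly half above 10 with the replicate mean above 10; inconclusive means replicate mean below 10 yet half the replicates above 10; inactive means over half of replicates below 10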
EBNA-1 inh: EBNA-1 DNA-binding inhibitors, primary screen, biochemical, fluorescence polarization; actives 0.34% (n = 300,000); AID 1950, 2009; inhibition, % at 14.8 µM; in the data active means inhibition above about 28%
HNF4A DNA FP: change in binding of human HNF4A to DNA, primary screen, biochemical, fluorescence polarization, FITC-DNA; 1 h; activity change, % at 10 µM; actives 0.3% (n = 360,000); in the data active means activity change above about 30%, passing the limit was not always enough
ZTA DNA inh: counter-screen for EBNA-1 inhibitors: inhibitors of Epstein-Barr virus ZTA; inhibition, % at 11 µM; ZTA-DNA binding, fluorescence polarization; P03206; actives 0.15% (n = 320,000); AID 2234; in the data active means inhibition above about 33%
Zta DNA confirm: EBV Zta binding to ZRE DNA, inhibitors, confirmation, biochemical, fluorescence polarization, triplicate; shares compounds with ZTA DNA inh; inhibition, % at 11.1 µM; actives 30% (n = 320);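 active means mean inhibition across triplicate runs above the hit threshold derived for the original primary screen, cut at about 33% in these data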;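 further: 0% = Zta with DMSO and 100% = wells lacking Zta protein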
EBNA1 counter: EBNA-1 DNA-binding inhibition, counter-screen for ZTA inhibitor project, biochemical, fluorescence polarization. 320 tested, under 10 active. shares compounds with ZTA DNA inh. inhibition, % at 14.8 µM; call rule not given here
* marks the source's active call; other numbers are inactive results. Shown are actives, neighbours in structure and some others; about 1.5% of the full set was active somewhere.

How did C#CCOCCOCCOCCNc1nc(N2CCN(C(=O)CCCCCCCCCCNC(=O)[C@H](CCCCN)n3cc(CCCC(=O)O)nn3)CC2)nc(N2CCN(C(=O)CCCCCCCCCCNC(=O)[C@H](CCCN=C(N)N)n3cc(C[C@@H](C)CC)nn3)CC2)n1 do in these assays?
LANA-H2B inh: -15; CSN deneddyl inh: 6; Bfl-1 A1 inh: inconclusive; EBNA-1 inh: 9; HNF4A DNA FP: 29; ZTA DNA inh: 48*; Zta DNA confirm: -2; EBNA1 counter: -11

What do the screens show for `CCC(C(=O)Nc1cccc(C(=O)O)c1C)c1ccccc1` (stereo not drawn)?
LANA-H2B inh: 4; CSN deneddyl inh: -7; Bfl-1 A1 inh: 0; EBNA-1 inh: 2; HNF4A DNA FP: 2; ZTA DNA inh: 0

What do the screens show for `Cc1ccc(NC(=O)CN2C(=O)S/C(=C\c3ccc(-c4cccc(C(=O)O)c4C)o3)C2=O)cc1`?
LANA-H2B inh: 3; Bfl-1 A1 inh: 0; EBNA-1 inh: 3; ZTA DNA inh: -5

How did CCc1nnc(NC(=O)[C@@H](NC(=O)c2cc(OC)cc(OC)c2)C(C)C)s1 do in these assays?
LANA-H2B inh: 2; CSN deneddyl inh: -3; Bfl-1 A1 inh: 0; EBNA-1 inh: 8; HNF4A DNA FP: 0; ZTA DNA inh: 117*; Zta DNA confirm: 7; EBNA1 counter: 1

Results for O=c1c([N+](=O)[O-])cc(C(F)(F)F)cn1Cc1c(Cl)cccc1Cl ?
LANA-H2B inh: 9; CSN deneddyl inh: -3; Bfl-1 A1 inh: 0; EBNA-1 inh: 8; HNF4A DNA FP: 7; ZTA DNA inh: 21

What do the screens show for `O=C1c2cccc3c(N4CCCCC4)ccc(c23)C(=O)N1c1cccc(O)c1`?
LANA-H2B inh: 9; CSN deneddyl inh: 10; Bfl-1 A1 inh: 1; EBNA-1 inh: -8; HNF4A DNA FP: 46; ZTA DNA inh: 6

How did Cc1ccc(O)c(CNCCNCc2cc(C)ccc2O)c1 do in these assays?
LANA-H2B inh: 2; CSN deneddyl inh: -2; Bfl-1 A1 inh: 1; EBNA-1 inh: 5; HNF4A DNA FP: 2; ZTA DNA inh: 46*; Zta DNA confirm: 9; EBNA1 counter: -8

How did O=C(NCCOc1ccccc1F)c1ccc2c(=O)n3c(nc2c1)CCC3 do in these assays?
LANA-H2B inh: -2; CSN deneddyl inh: -2; Bfl-1 A1 inh: -2; HNF4A DNA FP: -2; ZTA DNA inh: 8

Results for CC1=Nc2ccccc2/C1=C\c1nc(-c2ccc(C(F)(F)F)cc2)oc1O ?
LANA-H2B inh: -1; CSN deneddyl inh: -71; Bfl-1 A1 inh: 1; EBNA-1 inh: 1; HNF4A DNA FP: -53; ZTA DNA inh: -4

How did Cc1noc(C)c1NC(=O)Nc1ccc2c(c1)C(=O)N([C@H](C)CO)C[C@H](C)[C@@H](CN(C)S(C)(=O)=O)O2 do in these assays?
LANA-H2B inh: 7; CSN deneddyl inh: -3; Bfl-1 A1 inh: 1; HNF4A DNA FP: 5

What do the screens show for `CC1(C)CC(=O)C=C(c2ccc(-c3ccccc3)cc2)C1`?
LANA-H2B inh: 2; CSN deneddyl inh: 0; Bfl-1 A1 inh: -3; HNF4A DNA FP: 0; ZTA DNA inh: 48*; Zta DNA confirm: 30; EBNA1 counter: 9

How did CCOC(=O)NN1C(=O)c2ccccc2NC1c1ccc(N(C)C)cc1 (stereo not drawn) do in these assays?
LANA-H2B inh: 2; CSN deneddyl inh: 3; Bfl-1 A1 inh: 0; EBNA-1 inh: -4; HNF4A DNA FP: -2; ZTA DNA inh: 33*; Zta DNA confirm: 6; EBNA1 counter: 0

How did COc1cc(CNCCc2c[nH]c3ccccc23)ccc1OCc1ccc(F)cc1 do in these assays?
LANA-H2B inh: 1; CSN deneddyl inh: -3; Bfl-1 A1 inh: 0; EBNA-1 inh: 9; HNF4A DNA FP: 1; ZTA DNA inh: 35*; Zta DNA confirm: 13; EBNA1 counter: -5

Results for Cc1cccc(C)c1NC(=S)NCCc1ccccn1 ?
LANA-H2B inh: -4; CSN deneddyl inh: 0; Bfl-1 A1 inh: 0; EBNA-1 inh: 14; HNF4A DNA FP: 2; ZTA DNA inh: 34*; Zta DNA confirm: 1; EBNA1 counter: 8

How did CCOc1ccc(NC(=O)CSc2nccn(-c3ccc4c(c3)OCCO4)c2=O)cc1 do in these assays?
LANA-H2B inh: 1; CSN deneddyl inh: 3; Bfl-1 A1 inh: -1; EBNA-1 inh: 4; HNF4A DNA FP: -3; ZTA DNA inh: 47*; Zta DNA confirm: 4; EBNA1 counter: 2

How did COc1ccc(C(=O)N(C)c2c(C)n(C)n(-c3ccccc3)c2=O)cc1OC do in these assays?
LANA-H2B inh: -1; CSN deneddyl inh: -4; Bfl-1 A1 inh: -1; EBNA-1 inh: 7; HNF4A DNA FP: 1; ZTA DNA inh: 82*; Zta DNA confirm: -10; EBNA1 counter: -2

What do the screens show for `COc1ccc(CN2C(=O)c3ccccc3C2c2nnnn2-c2ccc3c(c2)OCCO3)cc1OC` (stereo not drawn)?
CSN deneddyl inh: -4; HNF4A DNA FP: -2

How did Cc1c(C(=O)Nc2c(F)cccc2F)sc2ncn(CC(=O)N3CCCCC3)c(=O)c12 do in these assays?
LANA-H2B inh: 5; CSN deneddyl inh: -2; Bfl-1 A1 inh: 0; EBNA-1 inh: -10; HNF4A DNA FP: 0; ZTA DNA inh: -5

What do the screens show for `O=S(=O)(NCCSc1ccc(Cl)cc1)c1ccc2c(c1)OCCO2`?
LANA-H2B inh: -2; CSN deneddyl inh: 0; Bfl-1 A1 inh: -1; EBNA-1 inh: 3; HNF4A DNA FP: 1; ZTA DNA inh: 33*; Zta DNA confirm: 8; EBNA1 counter: -1

How did CCOC(=O)CNC(=O)C1(NC(=O)CNC(=O)OCc2ccccc2)CCCC1 do in these assays?
CSN deneddyl inh: -1; HNF4A DNA FP: 1

Results for CC1C/C(=C/c2ccncc2)C(=O)/C(=C/c2ccncc2)C1 (stereo not drawn) ?
LANA-H2B inh: 0; CSN deneddyl inh: 18; Bfl-1 A1 inh: 0; EBNA-1 inh: -5; HNF4A DNA FP: 0; ZTA DNA inh: 43*; Zta DNA confirm: 48*; EBNA1 counter: 3
